This is an account of results in ChEMBL document CHEMBL3865809, “2-Indolylmethylenebenzofuranones as first effective inhibitors of ABCC2” (Eur J Med Chem, 2016).

Data set [1] is described as follows: Cytotoxicity against MDCK2 cells expressing ABCC2 measured after 72 hrs by MTT assay. The format is toxicity, cell-based, Canis lupus familiaris, MDCK-II. As to conditions: dog; call rule not given here. The method in brief:
(§1)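 MTT assay in parental and ABCC2-transfected MDCKII cells. Cells were seeded so that they stayed below confluence over 72 h at 37 °C, then exposed to compound from […] for 72 h. MTT at 5 mg/mL was added for 3 h. Formazan was dissolved in DMSO/isopropanol 1:1, and A570 was read and corrected at 690 nm. Mean ± SD of at least three independent experiments; DMSO-only controls run in parallel.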

Data set [2] deals with T1, ATP-binding cassette sub-family C member 2 (Homo sapiens, UniProt Q92887). As to the kind of experiment: Inhibition of ABCC2 (unknown origin) expressed in MDCK2 cells assessed as inhibition of calcein-AM efflux measured after 30 mins in presence of ABCB1 inhibitor GF120918 and ABCC1 inhibitor MK-571 by flow cytometry. The format is cell-based, MDCK-II.
T1 sequence (Q92887 whole entry): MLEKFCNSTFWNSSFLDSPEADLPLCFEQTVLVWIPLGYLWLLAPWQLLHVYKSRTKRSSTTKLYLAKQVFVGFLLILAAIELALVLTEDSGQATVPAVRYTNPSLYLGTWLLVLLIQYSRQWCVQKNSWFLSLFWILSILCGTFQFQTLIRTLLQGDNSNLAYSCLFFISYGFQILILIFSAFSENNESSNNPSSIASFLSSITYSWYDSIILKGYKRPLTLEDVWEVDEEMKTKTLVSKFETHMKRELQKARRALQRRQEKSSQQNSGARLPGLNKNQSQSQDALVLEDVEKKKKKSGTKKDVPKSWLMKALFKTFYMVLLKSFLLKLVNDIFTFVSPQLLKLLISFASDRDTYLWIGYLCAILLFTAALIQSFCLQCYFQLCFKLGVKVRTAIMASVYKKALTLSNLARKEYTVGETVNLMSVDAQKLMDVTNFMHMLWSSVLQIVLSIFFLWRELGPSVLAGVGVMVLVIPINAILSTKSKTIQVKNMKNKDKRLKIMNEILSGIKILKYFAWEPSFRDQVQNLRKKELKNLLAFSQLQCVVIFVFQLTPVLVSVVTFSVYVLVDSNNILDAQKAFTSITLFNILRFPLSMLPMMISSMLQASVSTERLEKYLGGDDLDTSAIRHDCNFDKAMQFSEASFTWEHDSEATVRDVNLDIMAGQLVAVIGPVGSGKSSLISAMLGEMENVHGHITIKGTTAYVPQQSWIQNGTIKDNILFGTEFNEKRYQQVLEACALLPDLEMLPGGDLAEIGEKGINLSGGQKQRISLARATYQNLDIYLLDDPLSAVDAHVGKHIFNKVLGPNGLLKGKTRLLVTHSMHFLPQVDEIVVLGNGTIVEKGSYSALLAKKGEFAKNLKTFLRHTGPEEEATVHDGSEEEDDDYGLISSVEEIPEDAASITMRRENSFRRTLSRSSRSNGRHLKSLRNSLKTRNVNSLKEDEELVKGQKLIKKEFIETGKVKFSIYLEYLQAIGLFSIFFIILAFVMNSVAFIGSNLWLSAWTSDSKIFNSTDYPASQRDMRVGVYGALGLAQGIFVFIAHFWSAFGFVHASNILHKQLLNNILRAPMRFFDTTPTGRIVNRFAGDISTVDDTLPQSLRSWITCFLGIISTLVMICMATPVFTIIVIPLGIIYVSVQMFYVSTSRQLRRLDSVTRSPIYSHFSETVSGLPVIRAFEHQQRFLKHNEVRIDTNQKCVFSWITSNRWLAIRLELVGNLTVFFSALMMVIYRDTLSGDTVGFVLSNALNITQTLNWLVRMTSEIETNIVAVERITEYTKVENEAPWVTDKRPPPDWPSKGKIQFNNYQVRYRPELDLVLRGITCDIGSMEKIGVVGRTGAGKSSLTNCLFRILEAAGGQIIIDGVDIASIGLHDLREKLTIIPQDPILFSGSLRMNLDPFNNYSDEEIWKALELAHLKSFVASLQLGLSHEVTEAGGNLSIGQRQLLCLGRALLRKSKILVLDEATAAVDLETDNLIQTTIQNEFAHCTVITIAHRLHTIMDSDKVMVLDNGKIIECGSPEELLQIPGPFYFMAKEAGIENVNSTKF
The target in data set [3] is T1, ATP-binding cassette sub-family C member 2. As to the kind of experiment: Inhibition of ABCC2 (unknown origin) expressed in human Flp-InTM-293 cells assessed as inhibition of calcein-AM efflux at 5 uM measured after 30 mins in presence of ABCB1 inhibitor GF120918 and ABCC1 inhibitor MK-571 by flow cytometry. The following applies: 0.5 h. The format is cell-based. The method in brief: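 A confirmatory calcein-AM efflux assay was run the same way in Flp-In-293 cells stably transfected with ABCC2 (pcDNA5-FRT-ABCC2 plus pOG44, by electroporation) and in parental Flp-In-293 cells. Fluorescence was read by flow cytometry, with % inhibition computed against the parental line.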

A short description of data set [4]: Cytotoxicity against wild-type MDCK2 cells measured after 72 hrs by MTT assay. The data set is classed as toxicity, cell-based, Canis lupus familiaris, MDCK-II. The following applies: dog. The method in brief: as §1
For orientation: Tetrazolium dyes change colour on reduction, which living cells bring about.

Data set [5] addresses T1, ATP-binding cassette sub-family C member 2. As to the kind of experiment: Inhibition of ABCC2 (unknown origin) expressed in MDCK2 cells assessed as inhibition of calcein-AM efflux at 5 uM measured after 30 mins in presence of ABCB1 inhibitor GF120918 and ABCC1 inhibitor MK-571 by flow cytometry. The data set is classed as cell-based. As to conditions: mdck-ii, 0.5 h. The method in brief: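 Parental and ABCC2-transfected MDCKII cells were seeded at 3 × 10³ cells/well and grown 48 h at 37 °C in 5% CO2. They were then loaded with 25 nM calcein-AM in the presence of GF120918 and […] MK-571. Intracellular fluorescence was read by flow cytometry in the 525/50 nm channel, collecting ≥5000 events.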

The IC50 is the concentration at which inhibition is half-maximal. In the case of `CCCCn1cc(/C=C2\Oc3cc(O)cc(O)c3C2=O)c2cc(C)ccc21`, the IC50 at 72 h in data set [1] and in data set [4] was over 50 µM throughout. Besides, the 50% inhibitory concentration (IC50) in data set [2] is 4.8 µM. The “inhibition (INH)” value in data set [3] and in data set [5] was “Active” each time.

With `CCCCn1c(/C=C2\Oc3cc(O)cc(O)c3C2=O)c(C)c2ccccc21`, in data set [2], the IC50 is 8.2 µM. Further, the “inhibition (INH)” value in data set [3] and in data set [5] was “Active” each time.

Consider `CCCCn1cc(/C=C2\Oc3cc(O)cc(O)c3C2=O)c2cccc(OC)c21`, for which, in data set [2], the IC50 is 6.3 µM. Besides, the “inhibition (INH)” value in data set [3] and in data set [5] was “Active” in each case.

`CCCCn1cc(/C=C2\Oc3cc(O)cc(O)c3C2=O)c2cc(OC)ccc21`: the IC50 in data set [2] was 13.9 µM. The “inhibition (INH)” value in data set [3] and in data set [5] was “Active” in each case.

As for `COc1ccc2c(c1)c(/C=C1\Oc3cc(O)cc(O)c3C1=O)cn2CC1CCCCC1`, the IC50 at 72 h in data set [1] and in data set [4] was over 50 µM throughout. In data set [2], the IC50 was 4.1 µM. Also, the “inhibition (INH)” value in data set [3] and in data set [5] was “Active” in each case.

On to `CCCCn1cc(/C=C2\Oc3cc(O)cc(O)c3C2=O)c2cccc(C)c21`, for which the 50% inhibitory concentration (IC50) at 72 h in data set [1] and in data set [4] was over 50 µM each time. Moreover, the half-maximal inhibitory concentration (IC50) in data set [2] is 4.5 µM. The “inhibition (INH)” value in data set [3] and in data set [5] was “Active” each time.

For the compound `COc1cccc(Cn2cc(/C=C3\Oc4cc(O)cc(O)c4C3=O)c3ccccc32)c1`, in data set [2], the IC50 was 17.5 µM. In addition, the “inhibition (INH)” value in data set [3] and in data set [5] was “Active” each time.

In the case of `O=C1/C(=C/c2cn(Cc3cccc(Br)c3)c3ccccc23)Oc2cc(O)cc(O)c21`, in data set [2], the half-inhibitory concentration (IC50) is 14.4 µM. Moreover, the “inhibition (INH)” value in data set [3] and in data set [5] was “Active” each time.

Regarding `CCCCn1c(C)c(/C=C2\Oc3cc(O)cc(O)c3C2=O)c2ccccc21`, the IC50 in data set [2] was 11.4 µM. Moreover, the “inhibition (INH)” value in data set [3] and in data set [5] was “Active” throughout.

`COc1ccc2c(c1)c(/C=C1\Oc3cc(O)cc(O)c3C1=O)cn2Cc1cccc(Br)c1`: the IC50 in data set [2] was 7.3 µM. Also, the “inhibition (INH)” value in data set [3] and in data set [5] was “Active” each time.

For the compound `Cn1cc(/C=C2\Oc3cc(O)cc(O)c3C2=O)c2cc(Br)ccc21`, the 50% inhibitory concentration (IC50) at 72 h in data set [1] and in data set [4] was over 50 µM each time. The IC50 in data set [2] was 4.5 µM. Moreover, the “inhibition (INH)” value in data set [3] and in data set [5] was “Active” each time.

With `O=C1/C(=C/c2cn(CC3CCCCC3)c3ccccc23)Oc2cc(O)cc(O)c21`, the IC50 in data set [2] was 10.5 µM. Further, the “inhibition (INH)” value in data set [3] and in data set [5] was “Active” in each case.

`CC(C)=CCn1cc(/C=C2\Oc3cc(O)cc(O)c3C2=O)c2ccccc21`: the IC50 in data set [2] was 10.6 µM. Also, the “inhibition (INH)” value in data set [3] and in data set [5] was “Active” in each case.

As to `CCCCn1c(/C=C2\Oc3cc(O)cc(O)c3C2=O)cc2ccccc21`, the half-maximal inhibitory concentration (IC50) in data set [2] is 9 µM. Further, the “inhibition (INH)” value in data set [3] and in data set [5] was “Active” each time.

In the case of `CCn1cc(/C=C2\Oc3cc(O)cc(O)c3C2=O)c2cc(Br)ccc21`, the concentration for half-maximal inhibition (IC50) in data set [2] is 17.8 µM. In addition, the “inhibition (INH)” value in data set [3] and in data set [5] was “Active” in each case.

On to `CCCCn1cc(/C=C2\Oc3cc(O)cc(O)c3C2=O)c2cc(Br)ccc21`, for which the concentration for half-maximal inhibition (IC50) in data set [2] is 15.4 µM. Further, the “inhibition (INH)” value in data set [3] and in data set [5] was “Active” each time.

For `O=C1/C(=C/c2cn(CC3CCCCC3)c3ccc(Br)cc23)Oc2cc(O)cc(O)c21`, the half-maximal inhibitory concentration (IC50) in data set [2] was 15.8 µM. Also, the “inhibition (INH)” value in data set [3] and in data set [5] was “Active” in each case.

For `Cn1c(/C=C2\Oc3cc(O)cc(O)c3C2=O)cc2ccccc21`, the 50% inhibitory concentration (IC50) in data set [2] is 11.1 µM. Also, the “inhibition (INH)” value in data set [3] and in data set [5] was “Active” throughout.

Take `O=C1/C(=C/c2cn(Cc3ccccc3)c3ccccc23)Oc2cc(O)cc(O)c21`: the 50% inhibitory concentration (IC50) in data set [2] is 12.2 µM. Further, the “inhibition (INH)” value in data set [3] and in data set [5] was “Active” each time.
